Assay outcomes from PubChem.
ADAM17 inh: inhibitors of human ADAM17; P78536; recombinant ADAM17, EDANS/DABCYL FRET peptide cleavage; inhibition, % at 6.95 µM; 370,000 tested, 0.83% active;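 active = inhibition above the mean of compounds lying between control limits plus 3 SD, set per campaign, cut at about 8.5% in these data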;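 also: 0% = DMSO-only wells as the low control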
ADAM10 inh: inhibitors of human ADAM10 | inhibition, % at 7 µM | O14672 | 370,000 tested, 0.62% active | recombinant ADAM10, EDANS/DABCYL FRET peptide cleavage, 3 h;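 active = inhibition above a per-campaign cutoff equal to the mean of compounds falling between control-based bounds plus 3 SD, cut at about 20% in these data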;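 also: 0% = DMSO wells while the 100% control is not disclosed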
Target sequence (O14672 214-748 limits assumed): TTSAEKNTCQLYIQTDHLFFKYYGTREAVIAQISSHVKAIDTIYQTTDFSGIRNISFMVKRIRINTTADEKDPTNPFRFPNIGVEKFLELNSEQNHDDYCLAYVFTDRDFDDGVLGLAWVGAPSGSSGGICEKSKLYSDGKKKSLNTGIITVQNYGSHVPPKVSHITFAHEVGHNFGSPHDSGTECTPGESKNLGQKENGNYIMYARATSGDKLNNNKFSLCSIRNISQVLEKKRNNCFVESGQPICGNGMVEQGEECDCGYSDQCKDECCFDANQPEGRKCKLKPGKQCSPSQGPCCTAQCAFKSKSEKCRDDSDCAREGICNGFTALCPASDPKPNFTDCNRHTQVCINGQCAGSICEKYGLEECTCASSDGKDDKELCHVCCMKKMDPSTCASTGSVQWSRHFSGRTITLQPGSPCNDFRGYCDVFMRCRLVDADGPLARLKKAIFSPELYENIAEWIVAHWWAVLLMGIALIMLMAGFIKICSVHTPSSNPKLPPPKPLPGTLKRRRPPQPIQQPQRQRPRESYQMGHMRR
SENP1 inh: blocks the human SENP1 SUMO protease catalytic domain | Q9P0U3 | recombinant SENP1 catalytic domain, CyPet-SUMO1-YPet FRET cleavage | inhibition, % at 10 µM | 360,000 tested, 0.21% active | AID 624204;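 active = inhibition at least 30% at 10 µM, raw YFP signal under a set limit, fluorescence ratio 0.5 to 1.5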;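 also: 0% = enzyme with DMSO and 100% = no enzyme wells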
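System: Recombinant human SENP1 catalytic domain, His6-tagged | Incubation: Enzyme reaction for 50 min at room temperature, dark | Medium: Tris pH 8 with BME, BSA, NP40 and catalase | Also added: 25 nM SUMO1 FRET substrate | Compound: 10 µM single point, 0.5% DMSO | Measured by: FRET fluorescence in CFP and YFP emission channels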
FAS TE block: inhibitors of human fatty acid synthase thioesterase domain | P49327 | recombinant FAS-TE, OMFH fluorogenic substrate, fluorescence endpoint | 360,000 tested, 0.67% active | inhibition, % at 15 µM;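 active = compounds whose normalised, plate-corrected inhibition of enzyme fluorescence in the single-dose primary screen is 50% or more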;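 also: 0% = DMSO with enzyme and 100% = substrate without enzyme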
ADAM10 counter: inhibits human ADAM10 in ADAM17 exosite counter-screen | recombinant ADAM10, EDANS/DABCYL FRET peptide cleavage, 3 h | shares compounds with ADAM17 inh | 2,900 tested, 47% active | inhibition, % at 6.95 µM | AID 743256;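 active = mean inhibition over the triplicate runs exceeds the activity threshold set in the earlier primary screen, cut at about 20% in these data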;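 also: 0% = DMSO wells and 100% = marimastat wells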
ADAM17 confirm: confirmation of inhibitors of human ADAM17 | shares compounds with ADAM17 inh | recombinant ADAM17, EDANS/DABCYL QFRET peptide cleavage | inhibition, % at 6.95 µM | 2,900 tested, 65% active | AID 743257;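 active = mean inhibition across replicates above the hit cutoff set in the primary screen, cut at about 8.5% in these data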;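 also: 0% = DMSO wells and 100% = marimastat wells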
Active calls of the source: *; . = no result shown. Compounds with a hit are over-represented: about 1.9% of the library has one in this group of screens.

SMILES	ADAM17 inh	ADAM10 inh	SENP1 inh	FAS TE block	ADAM10 counter	ADAM17 confirm
CC(C)CC(=O)c1c(O)cc(O)c2c1OC1=C(C(=O)C(C)(C)C(=O)C1(C)C)C2CC(C)C (configuration not stated)	9.2*	9.7	.	.	13.4	7.5
COc1ccc(CNS(=O)(=O)/C=C/c2ccccc2CNC(=O)OC(C)(C)C)cc1	1.7	4.3	.	.	.	.
COc1ccc(-c2csc(NC(=O)C3COc4ccccc4O3)n2)cc1OC (configuration not stated)	8.9*	10.8	3.0	25.8	15.3	10.5*
O=C(O)c1cccc(Nc2nc(-c3ccc([N+](=O)[O-])cc3)nc3ccccc23)c1	-5.8	-16.2	0.8	27.6	.	.
CCOC(=O)c1cnc2ccc(OCC)cc2c1N(C)Cc1ccccc1	9.4*	6.5	-5.8	26.2	24.2*	15.0*
CCN1C(=O)[C@H]2[C@@H](c3ccc(-c4ccc(C(C)=O)cc4)cc3)N3CCC[C@@]3(C(=O)OC)[C@H]2C1=O	9.7*	16.1	0.8	14.1	-8.9	0.3
COC(=O)c1cc(-c2cccc3c2sc2ccccc23)c(=O)n2c1CCC2	-9.3	-20.2	.	.	.	.
COc1ccc([C@H]2C[C@H](O)[C@@H](n3cc(COC(=O)c4ccccc4)nn3)CN2Cc2cccs2)cc1	9.3*	6.9	-2.8	-1.7	8.0	3.6
CCN(CC)C(=O)CC[C@H]1CC[C@]2(CCCN(C(=O)c3ccc4ccccc4n3)C2)O1	-2.6	-3.7	.	.	.	.
CCC(CC)C(=O)Nc1c2c(nn1-c1ccc(OC)cc1)CS(=O)C2 (configuration not stated)	8.7*	8.1	-0.9	-6.4	19.2	8.2
CC(C)(C)NC(=O)NC(=O)COC(=O)CCCc1c[nH]c2ccccc12	11.5*	17.4	1.6	7.2	12.8	7.6
CCCCCOc1ccc(/C=N/NC(=O)CSc2nnc(-c3ccc(OC)cc3)n2-c2ccc(C)cc2)cc1	-0.1	4.2	.	.	.	.
C[C@H](CO)N1C[C@H](C)[C@@H](CN(C)S(C)(=O)=O)Oc2ccc(NC(=O)Nc3ccc(C(F)(F)F)cc3)cc2C1=O	3.0	0.5	0.1	-2.8	.	.
Cc1ccc(Nc2nc3ccccc3s2)c(C)c1	9.0*	14.3	1.2	6.7	26.0*	16.9*
CCc1c(-c2ccccc2Br)ncn1CCc1ccccc1OC	-2.5	0.3	.	.	.	.
O=C(COC(=O)c1cc([N+](=O)[O-])ccc1N1CCOCC1)c1ccccc1Cl	5.3	6.0	0.4	46.5	.	.
NS(=O)(=O)c1ccc(NC(CNS(=O)(=O)c2ccccc2)c2ccccc2)cc1 (configuration not stated)	-5.0	-5.4	-1.2	-5.0	.	.
CCN(CC)C(=O)CC[C@H]1CC[C@]2(CCCN(S(=O)(=O)c3ccccc3)C2)O1	-1.7	-9.1	.	.	.	.
COc1ccc(-c2csc(NC(=O)CSc3nc(SC)ns3)n2)cc1	14.8*	33.0*	14.6	22.5	26.5*	16.8*
Oc1ccc(C[C@H]2CNCCN2CCC23CC4CC(CC(C4)C2)C3)cc1	10.7*	14.5	2.3	-6.1	2.1	2.2
CCN(CC)c1ccc(NC(=O)/C=C/c2cc(Br)ccc2OC)cc1	10.2*	12.2	12.2	19.8	27.4*	19.6*
COC(=O)C[C@@H]1CC[C@@H]2[C@@H](COc3ccc(NS(=O)(=O)c4ccc(F)cc4)cc3C(=O)N2C)O1	-1.2	5.3	.	.	.	.
COC(=O)[C@]12C[C@H](CC(=O)N3CCN(C(=O)C4CC4)CC3)C(=O)N(CCc3ccc(OC)c(OC)c3)C1=C[C@H](C(C)(C)C)O[C@@H]2C	-3.6	-6.9	.	.	.	.
COC(=O)[C@]12C[C@H](CC(=O)NCc3cccc(C(F)(F)F)c3)C(=O)N(Cc3ccc4c(c3)OCO4)C1=C[C@H](C(C)(C)C)O[C@@H]2C	12.8*	19.1	.	.	54.3*	19.1*
CCCCCC(CC(=O)NO)C(=O)NC(C(=O)N1CCCC1CO)C(C)C (configuration not stated)	51.1*	.	2.7	-0.2	.	63.7*
SMILES	ADAM17 inh	ADAM10 inh	SENP1 inh	FAS TE block	ADAM10 counter	ADAM17 confirm
COc1ccc(NC(=O)CSc2nnc(-c3cccs3)o2)cc1Cl	1.6	-4.0	.	.	.	.
Cc1ccc(S(=O)(=O)N2C[C@H]3C(=O)C[C@@H](c4ccccc4F)N(S(=O)(=O)c4ccc(C)cc4)[C@H]3C[C@H]2c2ccccc2)cc1	10.3*	-0.7	-0.4	43.6	14.0	5.6
CCCCCCC12C(=Cc3cc(C)ccc31)c1ccccc1C(CC(=O)NCc1ccccc1)N2C(=O)OC (configuration not stated)	-7.0	-21.7	.	.	.	.
CCOC(=O)/C=C1\CN(Cc2ccc(OC)cc2)S(=O)(=O)c2ccccc21	9.7*	17.2	-2.4	8.9	14.7	14.6*
COc1cc(F)ccc1-c1csc(C(O)c2ccc(F)c(F)c2)n1 (configuration not stated)	6.0	12.2	1.7	17.4	.	.
Cc1cc(NC(=O)CC#N)n(-c2ccccc2)n1	-1.8	3.1	-2.1	-8.5	.	.
COc1ccc(N(CC(=O)Nc2cc(C)cc(C)c2)S(=O)(=O)c2ccccc2[N+](=O)[O-])c(OC)c1	7.0	12.6	2.4	25.0	.	.
CCc1nc(SCc2ccc(OCC(C)C)cc2)n[nH]1	10.3*	19.9*	1.9	-1.0	14.5	7.0
COc1ccc(Br)cc1/C=C/C(=O)Nc1c(C)cccc1C	9.8*	-6.5	-23.1	14.3	-15.8	-0.5
CCN(C[C@H]1[C@@H](c2ccc(C3=CCCC3)cc2)[C@H](CO)N1c1nc(C)c(C)s1)S(=O)(=O)c1ccccc1[N+](=O)[O-]	-1.5	-2.0	.	.	.	.
COc1ccc(OCC(=O)Nc2ccc3c(c2)OCO3)cc1	-2.0	-0.3	-1.3	-1.2	.	.
CCOC(=O)c1cnc2ccc(Br)cc2c1NCC(C)O (configuration not stated)	10.3*	7.3	0.1	-2.3	-6.0	1.4
CC[C@@]12C(=O)N(c3ccc(C)cc3)C(=O)N1[C@H](c1cccc(C)c1)[C@@H]1C(=O)N(Cc3ccccc3)C(=O)[C@@H]12	-2.4	1.6	2.8	11.9	.	.
O=S(=O)(Nc1ccc(O)c(Sc2nc3ccccc3s2)c1)c1ccc(F)cc1	10.5*	18.7	-0.1	9.6	34.2*	23.3*
O=C(CSc1nc2ccccc2o1)N/N=C/c1ccccc1	0.1	-2.5	2.1	-1.9	.	.
O=C(c1ccc(F)cc1)N1CCC(C(=O)N2CCN(S(=O)(=O)c3cccc(Cl)c3)CC2)CC1	9.6*	-3.6	1.9	-3.8	-6.9	2.3
CCCCCC(=O)N1C[C@@H](n2cc(-c3ccc(F)cc3)nn2)[C@H](O)C[C@@H]1c1ccc(C)cc1	10.3*	16.5	1.6	48.1	16.8	9.9*
CC(=O)OC1CC2C(C)(C)C(=O)C=CC2(C)C2CCC3(C)C(c4ccoc4)OC(=O)C4OC43C12C (configuration not stated)	0.2	2.7	-0.1	32.7	.	.
CC1=C(C(=O)N(C)C)CC(CC(=O)NCCCCc2ccccc2)C(=O)N1Cc1ccc(C(C)(C)C)cc1 (configuration not stated)	11.3*	-1.6	1.7	25.6	26.1*	12.3*
